Reference: ChEMBL document CHEMBL2029283, “Disubstituted 1,8-dipyrazolcarbazole derivatives as a new type of c-myc G-quadruplex binding ligands” (Bioorg Med Chem, 2012)
Activity calls are given as the source filed them. The rule behind the calls is not given here.

Key:
Nucleic Acid [1] = assay: Binding affinity to duplex DNA F10T assessed as change in melting temperature at 1 uM by FRET-melting assay; type: nucleic-acid assay
Method in brief: (§1)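 FRET melting of FAM/TAMRA-labelled oligonucleotides (FPu18T, F21T or duplex F10T), each 0.2 μM, with compound 1.0 μM in 10 mM Tris-HCl pH 7.2 containing KCl. For competition, excess ds26 duplex (3 or 10 μM) was added.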

HepG2 = assay: Cytotoxicity against human HepG2 cells after 48 hrs by MTT assay; type: functional, cell-based; details: HepG2, 48 h
Method in brief: (§2)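 Cells kept in RPMI-1640 with 10% FBS, seeded at 1.0 × 10^ cells per well and exposed to graded compound for 48 h at 37 °C in 5% CO2. MTT (5 mg/mL solution) was then added for 4 h, formazan dissolved in DMSO, and OD read at 570 nm. Tests were run in triplicate, and IC50 was derived from mean OD versus concentration curves.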

Nucleic Acid [2] = assay: Binding affinity to c-myc G-quadruplex DNA FPu18T assessed as change in CD spectra at 25 uM by CD spectrophotometric analysis in presence of 100 mM K+ ions; type: nucleic-acid assay
Method in brief: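 CD spectra of Pu18 (5 μM) with ligand at 25 μM in 10 mM Tris-HCl pH 7.2 plus 100 mM KCl. Samples were heated to 95 °C, slowly cooled and held at 4 °C for ≥6 h. Spectra were recorded over 220–450 nm with 1 nm bandwidth and 0.5 s per point, averaging two scans.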

Nucleic Acid [3] = assay: Binding affinity to c-myc G-quadruplex DNA FPu18T assessed as change in melting temperature at 1 uM by FRET-melting assay in presence of excess duplex oligomer ds26; type: nucleic-acid assay; method in brief: as §1
Ramos [4] = assay: Suppression of c-myc mRNA level in human Ramos cells expressing NHE III1 at 10 uM by RT-PCR analysis; type: functional, cell-based
Method in brief: (§3)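 Ramos or CA46 cells were seeded at 100,000 per well and treated for 4 days with 1, 2.5, 5 or 10 μM compound or DMSO. Total RNA was extracted in Redzol and reverse-transcribed with oligo dT18 at 42 °C for 1 h. c-myc (91 bp) and β-actin (541 bp) were PCR-amplified and run on 1% agarose. Densitometry values were normalized to β-actin.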

CA46 = assay: Decrease in c-myc expression in promoter element P1 and P2-deficient human CA46 cells by RT-PCR analysis; type: functional, cell-based; method in brief: as §3
Nucleic Acid [5] = assay: Binding affinity to biotinylated-c-myc G-quadruplex DNA FPu18T by SPR assay; type: nucleic-acid assay
Method in brief: (§4)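 SPR with biotinylated DNA captured to about 1000 RU in flow cells 1 and 2, the third left blank as reference. Running buffer was 50 mM Tris-HCl pH 7.2, 100 mM KCl. Ligand at 0.3125–10 μM was injected for 150 s association and 300 s dissociation at 25 °C, with 1 M NaCl regeneration. Blank-subtracted sensorgrams were fitted with a Langmuir kinetic model.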

Nucleic Acid [6] = assay: Binding affinity to G-quadruplex DNA Pu27 assessed as inhibition of hybridization with complementary strand after 3 mins by PCR-stop assay; type: nucleic-acid assay
Method in brief: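 Taq polymerase-stop on Pu27 with its complementary strand, each oligomer 10 μM, in 1× PCR buffer with 0.16 mM dNTP, 2.5 U Taq and graded compound. Cycling was 94 °C 3 min, then 30 cycles of 94 °C 30 s, […] 30 s, 72 °C 30 s. Products were run on 15% nondenaturing PAGE in TBE and silver stained. IC50 was taken for inhibition of amplification.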

Nucleic Acid [7] = assay: Binding affinity to c-myc G-quadruplex DNA FPu18T assessed as conformational changes at 25 uM by CD spectrophotometric analysis in absence of K+ ions; type: nucleic-acid assay
Method in brief: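 CD spectra of Pu18 (5 μM) with ligand at 25 μM in 10 mM Tris-HCl pH 7.2 with no KCl. Samples were annealed from 95 °C and held at 4 °C for ≥6 h. Spectra were recorded over 220–450 nm with 1 nm bandwidth, averaging two scans.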

NCI-H460 = assay: Cytotoxicity against human NCI-H460 cells after 48 hrs by MTT assay; type: functional, cell-based; details: NCI-H460, 48 h; method in brief: as §2
Nucleic Acid [8] = assay: Binding affinity to biotinylated-telomeric G-quadruplex DNA HTG21 by SPR assay; type: nucleic-acid assay; method in brief: as §4
Nucleic Acid [9] = assay: Binding affinity to biotinylated-duplex DNA at 20 uM by SPR assay; type: nucleic-acid assay
HL-60 = assay: Cytotoxicity against human HL60 cells after 48 hrs by MTT assay; type: functional, cell-based; details: HL-60, 48 h; method in brief: as §2
Ramos [10] = assay: Decrease in c-myc expression in human Ramos cells expressing NHE III1 at 2.5 uM by RT-PCR analysis; type: functional, cell-based; method in brief: as §3
Nucleic Acid [11] = assay: Binding affinity to c-myc G-quadruplex DNA FPu18T assessed as change in melting temperature at 1 uM by FRET-melting assay; type: nucleic-acid assay; method in brief: as §1
ECV-304 = assay: Cytotoxicity against human ECV304 cells after 48 hrs by MTT assay; type: cell-based; details: ECV-304, 48 h; method in brief: as §2
Nucleic Acid [12] = assay: Binding affinity to human telomeric G-quadruplex DNA F21T assessed as change in melting temperature at 1 uM by FRET-melting assay; type: nucleic-acid assay; method in brief: as §1
Nucleic Acid [13] = assay: Binding affinity to biotinylated-telomeric G-quadruplex DNA HTG21 at 20 uM by SPR assay; type: nucleic-acid assay
Nucleic Acid [14] = assay: Binding affinity to biotinylated-c-myc G-quadruplex DNA FPu18T at 20 uM by SPR assay; type: nucleic-acid assay
Nucleic Acid [15] = assay: Selectivity ratio of Kd for biotinylated-telomeric G-quadruplex DNA HTG21 to Kd for biotinylated-c-myc G-quadruplex DNA FPu18T; type: nucleic-acid assay; method in brief: as §4

Structure (SMILES)	ΔTm (Nucleic Acid [1])	IC50 (HepG2)	Activity (Nucleic Acid [2])	Activity (Nucleic Acid [3])	Activity (Ramos [4])	Activity (CA46)	Kd (Nucleic Acid [5])	IC50 (Nucleic Acid [6])	Activity (Nucleic Acid [7])	IC50 (NCI-H460)	Kd (Nucleic Acid [8])	Activity (Nucleic Acid [9])	IC50 (HL-60)	Activity (Ramos [10])	ΔTm (Nucleic Acid [11])	IC50 (ECV-304)	ΔTm (Nucleic Acid [12])	Activity (Nucleic Acid [13])	Activity (Nucleic Acid [14])	Ratio (Nucleic Acid [15])
O=C(CCN1CCCCC1)Nc1cc(-n2cccn2)c2[nH]c3c(-n4cccn4)cc(NC(=O)CCN4CCCCC4)cc3c2c1	0.3 °C	5.1 µM	Active	Active	Active	inactive	0.135 µM	4.9 µM	Active	2.7 µM	1.88 µM	inactive	1.2 µM	Active	12.1 °C	25 µM	9.7 °C	–	–	–
O=C(CCN1CCOCC1)Nc1cc(-n2cccn2)c2[nH]c3c(-n4cccn4)cc(NC(=O)CCN4CCOCC4)cc3c2c1	0.3 °C	6.9 µM	–	Active	–	–	–	> 20 µM	–	2.8 µM	–	inactive	1.7 µM	–	7.3 °C	26.2 µM	4.2 °C	inactive	inactive	–
CCN(CC)CCC(=O)Nc1cc(-n2cccn2)c2[nH]c3c(-n4cccn4)cc(NC(=O)CCN(CC)CC)cc3c2c1	0.3 °C	2.7 µM	Active	Active	–	–	0.233 µM	6.3 µM	–	2.6 µM	2.59 µM	inactive	1.9 µM	–	18.1 °C	23.3 µM	11.9 °C	–	–	–
CCN(CC)CC(=O)Nc1cc(-n2cccn2)c2[nH]c3c(-n4cccn4)cc(NC(=O)CN(CC)CC)cc3c2c1	0.6 °C	3 µM	–	Active	–	–	2.03 µM	> 20 µM	–	2.5 µM	6.86 µM	inactive	2 µM	–	7.4 °C	22.8 µM	3.6 °C	–	–	–
O=C(CN1CCOCC1)Nc1cc(-n2cccn2)c2[nH]c3c(-n4cccn4)cc(NC(=O)CN4CCOCC4)cc3c2c1	0.2 °C	6.1 µM	–	Active	–	–	–	> 20 µM	–	3.9 µM	–	inactive	3.9 µM	–	4.4 °C	29.3 µM	1.2 °C	inactive	inactive	–
O=C(CN1CCCC1)Nc1cc(-n2cccn2)c2[nH]c3c(-n4cccn4)cc(NC(=O)CN4CCCC4)cc3c2c1	0.3 °C	2.7 µM	–	Active	–	–	0.694 µM	5.2 µM	–	2.7 µM	2.97 µM	inactive	1.9 µM	–	9.3 °C	22.2 µM	6.3 °C	–	–	–
O=C(CN1CCCCC1)Nc1cc(-n2cccn2)c2[nH]c3c(-n4cccn4)cc(NC(=O)CN4CCCCC4)cc3c2c1	0.1 °C	5.6 µM	–	Active	–	–	1.46 µM	> 20 µM	–	3.3 µM	8.07 µM	inactive	2.4 µM	–	5.5 °C	27.3 µM	4 °C	–	–	–
O=C(CCN1CCCC1)Nc1cc(-n2cccn2)c2[nH]c3c(-n4cccn4)cc(NC(=O)CCN4CCCC4)cc3c2c1	0.5 °C	4.2 µM	Active	Active	–	–	0.131 µM	3.6 µM	–	3.5 µM	2.64 µM	inactive	2.2 µM	–	15.1 °C	25.2 µM	10.7 °C	–	–	> 20
